Test results from ChEMBL document CHEMBL1629654, “Breakthrough Aspergillus fumigatus and Candida albicans double infection during caspofungin treatment: laboratory characteristics and implication for susceptibility testing” (2009).
Converted amounts (≈) assume the structure as drawn.

Columns and labels:
Candida albicans [1] = assay: Antimicrobial activity against Candida albicans after 48 hrs by Etest; type: functional
Candida albicans [2] = assay: Antimicrobial activity against Candida albicans isolate R obtained from urine of patient 38 days after admission by Etest; type: functional
Procedure, shortened: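 Etest on RPMI 1640 agar with 2% glucose, performed according to the manufacturer's recommendations.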

Candida albicans [3] = assay: Antimicrobial activity against Candida albicans obtained from urine of patient 21 days after admission by EUCAST microdilution method; type: functional; conditions: 504 h
Procedure, shortened: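 EUCAST broth microdilution, plates read spectrophotometrically at 490 nm. MIC is the lowest dilution giving 50% growth inhibition. C. krusei […] control included in each run.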

Clavispora lusitaniae [4] = assay: Antimicrobial activity against Candida lusitaniae after 48 hrs
Clavispora lusitaniae [5] = assay: Antimicrobial activity against Candida lusitaniae after 48 hrs by 80% endpoint M27-A method
Candida albicans [6] = assay: Antimicrobial activity against Candida albicans isolate S at 25 ug/ml grown on Muller-Hinton agar medium after 24 hrs by disk diffusion method; type: functional
Procedure, shortened: (§1)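 Disk diffusion on 90-mm RPMI 1640 with 2% glucose agar or on Mueller-Hinton agar. Plates were swabbed in three directions with a yeast suspension of 1–5 × 10^6 cells/ml. Paper disks (6 mm) held 1, 5 or 25 µg drug. Zone diameters were read at 24 and 48 h; values are means of two experiments.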

Candida albicans [7] = assay: Antimicrobial activity against Candida albicans isolate R at 1 ug/ml grown on Muller-Hinton agar medium after 24 hrs by disk diffusion method; type: functional; procedure, shortened: as §1
Pichia kudriavzevii [8] = assay: Antimicrobial activity against Candida krusei after 48 hrs by broth microdilution method; type: functional
Candida parapsilosis = assay: Antimicrobial activity against Candida parapsilosis after 24 hrs by M27-A3 method; type: functional; conditions: Lodderomyces parapsilosis
Pichia kudriavzevii [9] = assay: Antimicrobial activity against Candida krusei after 48 hrs
Candida albicans [10] = assay: Antimicrobial activity against Candida albicans isolate S at 5 ug/ml grown on Muller-Hinton agar medium after 24 hrs by disk diffusion method; type: functional; procedure, shortened: as §1
Candida albicans [11] = assay: Antimicrobial activity against Candida albicans after 24 hrs by M27-A3 method; type: functional

For `CC[C@H](C)C[C@H](C)CCCCCCCCC(=O)N[C@H]1C[C@@H](O)[C@@H](NCCN)NC(=O)[C@@H]2[C@@H](O)CCN2C(=O)[C@H]([C@H](O)CCN)NC(=O)[C@H]([C@H](O)[C@@H](O)c2ccc(O)cc2)NC(=O)[C@@H]2C[C@@H](O)CN2C(=O)[C@H]([C@@H](C)O)NC1=O` [CASPOFUNGIN], the MIC90 (Candida albicans [1]) was 0.25 µg/mL (≈ 0.229 µM), the MIC (Candida albicans [2]) was > 32 µg/mL and the MIC (Candida albicans [3]) was 1 µg/mL (≈ 0.915 µM). For the same compound, the MIC90 (Clavispora lusitaniae [4]) was 1 µg/mL (≈ 0.915 µM), the MIC90 (Clavispora lusitaniae [5]) was 1 µg/mL (≈ 0.915 µM) and the “inhibition zone (IZ)” value (Candida albicans [6]) was 23.3 mm. The “inhibition zone (IZ)” value (Candida albicans [7]) was 6.1 mm, the MIC90 (Pichia kudriavzevii [8]) was 2 µg/mL (≈ 1.83 µM) and the MIC90 (Candida parapsilosis) was 1 µg/mL (≈ 0.915 µM). For the same compound, the MIC90 (Pichia kudriavzevii [9]) was 1 µg/mL (≈ 0.915 µM), the “inhibition zone (IZ)” value (Candida albicans [10]) was 19.2 mm and the MIC90 (Candida albicans [11]) was 0.06 µg/mL (≈ 0.0549 µM).
